Data set [1] concerns M2–M5. As to the kind of experiment: M2–M5 selectivity, full CRCs in HTS high-expressing CHO cell lines. In kind it is cell-based, rat. The conditions noted are these: read-out: M2–M5 EC50s; HTS high-expressing CHO cell line; average of at least three determinations.
For data set [2], the system named is TREx293-hM1 cells.
The subject of data set [3] is M2–M5. To be noted: read-out: EC50 versus M2–M5; ML071 probe data; cited from earlier work.
In data set [4] the test system is 68 GPCRs, ion channels and transporters (including all the BARs). To be noted: 10 µM; cited from earlier work.
Data set [5] has as its system TREx293-hM1 cells. To be noted: in cell culture; cited from earlier work.
Data set [6] deals with NMDA receptor currents in hippocampal CA1 pyramidal cells. The conditions noted are these: cited from earlier work.
Data set [7] has as its target T1, M1 (Rattus norvegicus, UniProt P08482).
T1 sequence (P08482 1-460): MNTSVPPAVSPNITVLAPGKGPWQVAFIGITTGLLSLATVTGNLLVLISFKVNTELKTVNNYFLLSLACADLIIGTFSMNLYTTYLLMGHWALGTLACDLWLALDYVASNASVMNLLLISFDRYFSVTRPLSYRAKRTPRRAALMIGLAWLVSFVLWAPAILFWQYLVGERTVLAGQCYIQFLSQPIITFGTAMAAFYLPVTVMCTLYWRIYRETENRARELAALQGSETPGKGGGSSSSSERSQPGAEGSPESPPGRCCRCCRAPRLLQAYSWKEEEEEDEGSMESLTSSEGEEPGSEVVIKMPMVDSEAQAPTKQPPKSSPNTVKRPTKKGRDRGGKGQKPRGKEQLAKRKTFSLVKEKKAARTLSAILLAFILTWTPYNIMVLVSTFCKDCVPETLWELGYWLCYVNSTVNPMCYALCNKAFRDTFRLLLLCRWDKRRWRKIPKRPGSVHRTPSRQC
As to the kind of experiment: functional M1 agonist assay in rat HTS high-expressing CHO cell line. The conditions noted are these: 10 µM M1 single point screen. The data set is classed as cell-based.

Data set [8] concerns 68 GPCRs, ion channels and transporters (including all the BARs). As to the kind of experiment: radioligand binding panel of 68 GPCRs, ion channels and transporters. The conditions noted are these: 10 µM.
The target of the next data set is D2 receptor (Homo sapiens, UniProt P14416). Briefly: functional D2 antagonism CRC. The data set is classed as cell-based.
Chain of D2 receptor (P14416 whole entry): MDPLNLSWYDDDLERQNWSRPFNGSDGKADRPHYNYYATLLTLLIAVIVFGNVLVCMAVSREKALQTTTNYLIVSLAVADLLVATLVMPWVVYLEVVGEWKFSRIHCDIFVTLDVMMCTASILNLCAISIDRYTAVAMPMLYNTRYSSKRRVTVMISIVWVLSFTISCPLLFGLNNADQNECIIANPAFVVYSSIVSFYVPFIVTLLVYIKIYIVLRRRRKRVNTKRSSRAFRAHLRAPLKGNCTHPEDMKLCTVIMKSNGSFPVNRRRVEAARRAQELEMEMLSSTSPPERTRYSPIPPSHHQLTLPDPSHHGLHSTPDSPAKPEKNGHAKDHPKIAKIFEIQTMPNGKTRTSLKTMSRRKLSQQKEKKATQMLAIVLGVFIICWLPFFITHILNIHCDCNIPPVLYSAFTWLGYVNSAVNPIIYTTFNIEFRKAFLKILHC
The subject of data set [9] is NMDA receptor currents in hippocampal CA1 pyramidal cells. Briefly: potentiation of NMDA receptor currents, whole cell recording. The data set is classed as cell-based. The conditions noted are these: 30 µM. A digest of the protocol:
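Whole-cell recording of NMDA-evoked currents in hippocampal CA1 pyramidal cells. Current amplitude was normalized and followed over time before, during and after application of 30 µM test compound.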

The nature of another data set: intrinsic clearance, rat. In kind it is in vitro ADME.
A short description of data set [10]: intrinsic clearance, human. The data set is classed as in vitro ADME.
A short description of the next data set: oral plasma:brain level. In kind it is in vivo, male Sprague-Dawley rats. The conditions noted are these: 10 mg/kg oral, 90 minute endpoint, individual animal.
For data set [11], the target named is T2, M1 (Homo sapiens, UniProt P11229).
T2 sequence (P11229 1-460): T1 sequence (P08482 1-460) with V5A, S254T, S309P, K320R, G337A, V413I
Briefly: M1 agonist assay in new cell lines with expression resembling native levels. To be noted: new cell lines with expression more closely resembling native levels. In kind it is cell-based, rat and human.

Numbering of substitutions follows the chain as printed. Read-outs that look alike come from different tables or passages of the source. A value given as a limit tells only on which side of the number the result lay.

As a reminder, the CLint scaled is the capacity of the preparation to metabolise the compound, expressed as a volume cleared per time. In general, Kp refers to tissue or fluid exposure divided by exposure in the circulation.

`CCOC(=O)N1CCC(N2CCC[C@@H](NC(=O)c3ccc(F)cc3C)C2)CC1` [20a]: the EC50 with M2–M5 [1] was over 10 µM. On the same count and under the same terms, for `CCOC(=O)N1CCC(N2CCC[C@@H](NC(=O)c3ccccc3)C2)CC1` [20b] the value was over 10 µM; for `CCOC(=O)N1CCC(N2CCC[C@@H](NC(=O)c3cccc(F)c3)C2)CC1` [20c], over 10 µM. The same measure, in the same setting: under `CCOC(=O)N1CCC(N2CCC[C@@H](NC(=O)c3cccc(OC)c3)C2)CC1` [20d] stands over 10 µM; under `CCOC(=O)N1CCC(N2CCC[C@@H](NC(=O)c3ccc(F)c(F)c3)C2)CC1` [20e], over 10 µM; under `CCOC(=O)N1CCC(N2CCC[C@@H](NC(=O)c3ccc(C)cc3)C2)CC1` [20f], over 10 µM.

`CCOC(=O)N1CCC(N2CCC[C@@H](NC(=O)C3CCCCC3)C2)CC1` [20g]: the EC50 in the data set with M2–M5 [1] is over 10 µM. Regarding `CCOC(=O)N1CCC(N2CCC[C@@H](NC(=O)c3cccs3)C2)CC1` [20h], the EC50 with M2–M5 [1] was over 10 µM.

As to `CCOC(=O)N1CCC(N2CCC[C@@H](NC(=O)c3ccc(OC)cc3)C2)CC1` [20i], the EC50 in the data set on M2–M5 [1] was over 10 µM.

In the case of `CCOC(=O)N1CCC(N2CCC[C@@H](NC(=O)c3ccccc3Cl)C2)CC1` [20j], the EC50 in the data set on M2–M5 [1] was over 10 µM.

On to `CCOC(=O)N1CCC(N2CCC[C@@H](NC(=O)C3CCCC3)C2)CC1` [20k], for which the EC50 with M2–M5 [1] was over 10 µM. In the case of `C[N+](C)(C)CCOC(N)=O.[Cl-]` [carbachol], the “increase in soluble APP (sAPPα)” value in the data set on TREx293-hM1 cells [2] is “significant increase”.

On to `CCOC(=O)N1CCC(NCCNC(=O)c2ccccc2C)CC1` [compound 8], for which the EC50 in the data set with M2–M5 [1] and in the data set with M2–M5 [3] was over 30 µM in each case. For the same molecule, the “activity in radioligand binding panel” value in data set [4] is on record as at most 50%. For the same molecule, in the data set on TREx293-hM1 cells [5], the “soluble APP (sAPPα)” value is recorded as “significant increase”. In addition, the “effect on NMDA receptor currents” value in [6] was “potentiated NMDA receptor currents”.

For `CCOC(=O)N1CCC(N2CCN(C(=O)c3ccccc3C)CC2)CC1` [compound 13], the M1 activation result at M1 [7] is given as “less than 30%”. Still for that read-out and setting: under `CCOC(=O)N1CCC(N2C[C@@H]3C[C@H]2CN3C(=O)c2ccccc2C)CC1` [compound 14] stands “less than 30%”.

Regarding `CCOC(=O)N1CCC(N2C[C@H]3CN(C(=O)c4ccccc4C)C[C@H]3C2)CC1` [compound 15], the M1 activation entry at M1 [7] is “less than 30%”. Same read-out and setting: under `CCOC(=O)N1CCC(N2CCC[C@H](NC(=O)c3ccccc3C)C2)CC1` [compound 16] stands “inactive”. Take `CCOC(=O)N1CCC(N2CCC[C@@H](NC(=O)c3ccccc3C)C2)CC1` [compound 17]: on M1 [7], the “M1 activation” value is “full activation of M1”. Moreover, the EC50 in the data set with M2–M5 [1] was over 30 µM. In addition, the “inhibition in radioligand binding panel” value in data set [8] was at most 30%. Besides, the “functional activity at the D2 receptor” value on D2 receptor is listed as “no functional activity”. Moreover, the “persistence of potentiation after washout” value in data set [9] was 10 min. The “effect on NMDA receptor currents” value in data set [9] (listed as VU0364572) is recorded as “potentiates NMDA receptor currents”. Further, the CLint scaled in the data set “intrinsic clearance, rat” stood at 23.4 mL/min/kg. This molecule also returned a CLint scaled in [10] of 11.2 mL/min/kg. Moreover, in “oral plasma:brain level”, the Brain is on record as 1.89 µM, the “Brain:Plasma” value was determined as 1.17 and the Plasma was determined as 1.62 µM. This molecule came in with a concentration at 90 min in the data set “oral plasma:brain level” (male, Sprague-Dawley, rat, brain, oral, 10 mg/kg) of 2230 nM. Also, in the data set “oral plasma:brain level” (male, Sprague-Dawley, rat, brain/plasma, po, 10 mg/kg, Brain:Plasma), the Kp at 1.5 h came out at 1.54. In addition, the “ACh Max versus high-expressing HTS lines” value on M1 [11] was “slightly lower ACh Max”.

Source of the values: paper PMC3190051 (Bioorganic & medicinal chemistry letters, 2011).
